# From ChEMBL document CHEMBL3813598, “Development of hydroxy-based sphingosine kinase inhibitors and anti-inflammation in dextran sodium sulfate induced colitis in mice” (Bioorg Med Chem, 2016)
# The source made the active and inactive calls. The rule behind the calls is not given here.
# Columns and labels:
# Sphingosine kinase 2 [1] = molecular target: T1, Sphingosine kinase 2 (Homo sapiens, UniProt Q9NRA0); test: Inhibition of GST-tagged full length human recombinant SPHK2 expressed in baculovirus using sphingosine as substrate preincubated for 10 mins measured after 1 hr by ADP-quest assay
# T1 sequence (Q9NRA0 whole entry): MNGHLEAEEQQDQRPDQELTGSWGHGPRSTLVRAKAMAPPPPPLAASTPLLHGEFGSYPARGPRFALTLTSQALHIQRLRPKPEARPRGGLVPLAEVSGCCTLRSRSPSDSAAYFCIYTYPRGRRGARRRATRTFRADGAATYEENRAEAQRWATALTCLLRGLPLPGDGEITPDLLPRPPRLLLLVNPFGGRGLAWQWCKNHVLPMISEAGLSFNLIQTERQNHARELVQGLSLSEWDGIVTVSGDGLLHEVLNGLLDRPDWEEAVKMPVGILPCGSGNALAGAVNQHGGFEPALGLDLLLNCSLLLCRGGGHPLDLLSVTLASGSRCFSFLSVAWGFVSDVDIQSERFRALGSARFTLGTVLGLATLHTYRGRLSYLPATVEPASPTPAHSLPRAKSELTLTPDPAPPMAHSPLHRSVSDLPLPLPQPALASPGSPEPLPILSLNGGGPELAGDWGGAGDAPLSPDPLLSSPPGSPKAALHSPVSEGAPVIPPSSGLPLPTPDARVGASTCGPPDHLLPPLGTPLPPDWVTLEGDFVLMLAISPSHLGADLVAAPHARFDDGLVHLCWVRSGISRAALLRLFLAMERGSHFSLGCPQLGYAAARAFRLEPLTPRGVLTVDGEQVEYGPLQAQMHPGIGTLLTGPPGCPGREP
# How it was run: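 Human recombinant SphK1 or SphK2 with sphingosine substrate and ATP, tested in 384-well format. Enzyme was preincubated with compound for 10 min, then the reaction ran at 28 °C for 1 h. ADP Quest reagents A and B were added for 30 min at room temperature. Fluorescence was read at Ex 530/Em 590 nm. Values are mean of n = 3 in triplicate.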
# Sphingosine kinase 1 [2] = molecular target: T2, Sphingosine kinase 1 (Homo sapiens, UniProt Q9NYA1); test: Inhibition of GST-tagged full length human recombinant SPHK1 expressed in baculovirus using sphingosine as substrate preincubated for 10 mins measured after 1 hr by ADP-quest assay
# Sphingosine kinase 2 [3] = molecular target: T1, Sphingosine kinase 2; test: Inhibition of His-tagged full length human recombinant SPHK2 expressed in baculovirus infected fall armyworm Sf9 cell expression system using sphingosine as substrate by ADP-quest assay
# Sphingosine kinase 1 [4] = molecular target: T2, Sphingosine kinase 1; test: Inhibition of His-tagged full length human recombinant SPHK1 expressed in baculovirus infected fall armyworm Sf9 cell expression system using sphingosine as substrate by ADP-quest assay
# Mus musculus [5] = test: Antiinflammatory activity in DSS- induced C57BL/6 mouse colitis model assessed as change in body weight at 50 mg/kg, ig after 7 days; assay type: functional, organism-based
# How it was run: (§1)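 Female C57BL/6 mice, 6–8 weeks, randomized into five groups. Colitis induced by 2.5% w/v DSS in drinking water for 5 days, then 5 days of normal water. Test agent given ip at 5 or 10 mg/kg, or 5-ASA ig at 50 mg/kg, until study end. Controls were water plus vehicle and DSS plus vehicle. Body weight recorded daily; colon length taken at sacrifice on day 10. Mean ± SD, n = 10.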
# Mus musculus [6] = test: Antiinflammatory activity in DSS- induced C57BL/6 mouse colon colitis model assessed as mucosal/submucosal lesion at 50 mg/kg, ig after 24 hrs by hematoxylin/eosin staining based assay; assay type: functional, organism-based
# How it was run: (§2)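 Colitis induced in female C57BL/6 mice as 2.5% DSS in drinking water for 5 days, then 5 days of water. Dosing ip or 5-ASA ig until sacrifice at day 10. Colons fixed in 10% buffered formalin (pH 7.4) for at least 24 h. Sections scored for cellular infiltration, mucosal lesion and crypt damage to give a histologic score.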
# Mus musculus [7] = test: Antiinflammatory activity in DSS- induced C57BL/6 mouse colon colitis model assessed as inhibition of IL6 expression at 50 mg/kg, ig after 24 hrs by hematoxylin staining based assay; assay type: functional, organism-based
# How it was run: (§3)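 Colons come from the same DSS model, fixed in 10% buffered formalin for at least 24 h. Paraffin sections were deparaffinized. Antigen was retrieved in 10 mM sodium citrate with 0.1% Tween 20 at 100 °C for 20 min. Primary antibody was applied in PBS with 5% BSA and 10% goat serum, then HRP polymer at room temperature for 30 min. Detection was DAB with hematoxylin counterstain. IL-6 and COX-2 positive labeling was counted automatically. Mean ± SD.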
# Mus musculus [8] = test: Antiinflammatory activity in DSS- induced C57BL/6 mouse colitis model assessed as colon length at 50 mg/kg, ig after 10 days (reference value: 45.68 +/- 1.34 mm); assay type: functional; how it was run: as §1
# Mus musculus [9] = test: Antiinflammatory activity in DSS- induced C57BL/6 mouse colon colitis model assessed as cellular infiltration of mononuclear macrophages/neutrophils at 50 mg/kg, ig after 24 hrs by hematoxylin/eosin staining based assay; assay type: functional, organism-based; how it was run: as §2
# Mus musculus [10] = test: Antiinflammatory activity in DSS- induced C57BL/6 mouse colitis model assessed as body weight at 50 mg/kg, ig after 10 days (reference value: 15.69 +/- 0.65 g); assay type: functional; how it was run: as §1
# Mus musculus [11] = test: Antiinflammatory activity in DSS- induced C57BL/6 mouse colon colitis model assessed as degeneration/necrosis of crypt cells at 50 mg/kg, ig after 24 hrs by hematoxylin/eosin staining based assay; assay type: functional, organism-based; how it was run: as §2
# Mus musculus [12] = test: Antiinflammatory activity in DSS- induced C57BL/6 mouse colon colitis model assessed as inhibition of COX2 expression at 50 mg/kg, ig after 24 hrs by hematoxylin staining based assay; assay type: functional, organism-based; how it was run: as §3
# T2 sequence (Q9NYA1 whole entry): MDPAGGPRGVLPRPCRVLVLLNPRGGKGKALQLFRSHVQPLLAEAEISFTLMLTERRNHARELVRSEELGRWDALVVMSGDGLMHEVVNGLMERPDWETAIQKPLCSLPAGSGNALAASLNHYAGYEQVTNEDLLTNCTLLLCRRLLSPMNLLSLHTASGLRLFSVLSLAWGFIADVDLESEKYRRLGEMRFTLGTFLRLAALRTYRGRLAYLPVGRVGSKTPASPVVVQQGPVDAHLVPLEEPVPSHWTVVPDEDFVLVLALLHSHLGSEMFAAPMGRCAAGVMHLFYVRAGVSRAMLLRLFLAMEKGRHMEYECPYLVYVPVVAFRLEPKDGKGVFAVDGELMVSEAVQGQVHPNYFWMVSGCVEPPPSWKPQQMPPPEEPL
IC50 (Sphingosine kinase 2 [1]) [µM],IC50 (Sphingosine kinase 1 [2]) [µM],Structure (SMILES),further results
> 100,> 100,COc1ccc(COc2cccc(/C=N/NC(=O)c3cc(O)c(O)c(O)c3)c2)cc1,–
4.6,5,COc1cccc(COc2cccc(/C=N/NC(=O)c3ccc(O)c(O)c3)c2)c1,–
> 100,> 100,O=C(N/N=C/c1ccc(OCc2ccccc2C(F)(F)F)cc1)c1cccc(O)c1,–
81.2,63.2,Cc1ccccc1COc1cccc(/C=N/NC(=O)c2cc(O)c(O)c(O)c2)c1,–
15.1,15,O=C(N/N=C/c1ccc(OCc2ccccc2C(F)(F)F)cc1)c1cc(O)c(O)c(O)c1,–
> 100,> 100,COc1cccc(COc2cccc(/C=N/NC(=O)c3cccc(O)c3)c2)c1,–
44.5,32.7,Cc1ccc(COc2ccc(/C=N/NC(=O)c3cc(O)c(O)c(O)c3)cc2)cc1,–
> 100,> 100,O=C(N/N=C/c1cccc(OCc2ccccc2C(F)(F)F)c1)c1ccc(O)cc1,–
> 100,> 100,O=C(N/N=C/c1cccc(OCc2ccccc2C(F)(F)F)c1)c1cccc(O)c1,–
> 100,> 100,O=C(N/N=C/c1cccc(OCc2cccc(C(F)(F)F)c2)c1)c1cc(O)c(O)c(O)c1,–
–,–,O=C(NCc1ccc(O)c(O)c1)C12CC3CC(C1)CC(c1ccc(Cl)cc1)(C3)C2,Ki (Sphingosine kinase 2 [3]): 4.2 µM; Ki (Sphingosine kinase 1 [4]): 3.2 µM
19.5,20.5,COc1ccccc1COc1cccc(/C=N/NC(=O)c2cc(O)c(O)c(O)c2)c1,–
8.7,8.57,COc1cccc(COc2cccc(/C=N/NC(=O)c3cc(O)c(O)c(O)c3)c2)c1,–
22.6,45.8,N#Cc1cccc(COc2ccc(/C=N/NC(=O)c3cc(O)c(O)c(O)c3)cc2)c1,–
58.8,36.8,O=C(N/N=C/c1cccc(OCc2ccccc2Cl)c1)c1cc(O)c(O)c(O)c1,–
65.4,45.8,Cc1ccc(COc2cccc(/C=N/NC(=O)c3cc(O)c(O)c(O)c3)c2)cc1,–
13.8,15.5,O=C(N/N=C/c1cccc(OCc2ccccc2C(F)(F)F)c1)c1ccc(O)c(O)c1,–
> 100,> 100,O=C(N/N=C/c1cccc(OCc2ccccc2)c1)c1ccc2[nH]cnc2c1,–
78.7,52.1,Cc1cccc(COc2cccc(/C=N/NC(=O)c3cc(O)c(O)c(O)c3)c2)c1,–
98.9,> 100,O=C(N/N=C/c1cccc(OCc2ccccc2F)c1)c1cc(O)c(O)c(O)c1,–
22.1,16.3,O=C(N/N=C/c1cccc(OCc2ccc(C(F)(F)F)cc2)c1)c1cc(O)c(O)c(O)c1,–
> 100,> 100,COc1cccc(COc2ccc(/C=N/NC(=O)c3ccc(O)cc3)cc2)c1,–
43.3,40.5,CC(C)(C)c1ccc(COc2ccc(/C=N/NC(=O)c3cc(O)c(O)c(O)c3)cc2)cc1,–
15.6,37.4,O=C(N/N=C/c1ccc(OCc2ccc(C(F)(F)F)cc2)cc1)c1cc(O)c(O)c(O)c1,–
23.8,54.7,O=C(N/N=C/c1ccc(OCc2cccc(C(F)(F)F)c2)cc1)c1cc(O)c(O)c(O)c1,–
17.8,27.7,N#Cc1ccc(COc2ccc(/C=N/NC(=O)c3cc(O)c(O)c(O)c3)cc2)cc1,–
> 100,> 100,O=C(N/N=C/c1cccc(OCc2ccccc2C(F)(F)F)c1)c1cc(O)cc(O)c1,–

IC50 (Sphingosine kinase 2 [1]) [µM],IC50 (Sphingosine kinase 1 [2]) [µM],Structure (SMILES),further results
16.3,19.6,O=C(N/N=C/c1cccc(OCc2ccccc2C(F)(F)F)c1)c1cc(O)c(O)c(O)c1,–
40.6,31.3,O=C(N/N=C/c1cccc(OCc2cccc3ccccc23)c1)c1cc(O)c(O)c(O)c1,–
> 100,> 100,COc1cccc(COc2cccc(/C=N/NC(=O)c3ccc(O)cc3)c2)c1,–
> 100,> 100,COc1cccc(COc2ccc(/C=N/NC(=O)c3cccc(O)c3)cc2)c1,–
10.1,25.3,COc1cccc(COc2ccc(/C=N/NC(=O)c3ccc(O)c(O)c3)cc2)c1,–
26.3,–,CCCCCCCCCCCCC/C=C/[C@@H](O)[C@H](CO)N(C)C [DIMETHYLSPINGOSINE],–
> 100,> 100,COc1ccc(COc2ccc(/C=N/NC(=O)c3cc(O)c(O)c(O)c3)cc2)cc1,–
> 100,85.3,N#Cc1cccc(COc2cccc(/C=N/NC(=O)c3cc(O)c(O)c(O)c3)c2)c1,–
–,–,Nc1ccc(O)c(C(=O)O)c1 [MESALAMINE],Activity (Mus musculus [5]): inactive; Activity (Mus musculus [6]): Active; inhibition (Mus musculus [7]): Active; Activity (Mus musculus [8]): 53.4 mm; Activity (Mus musculus [9]): Active; Activity (Mus musculus [10]): 18.32 g; Activity (Mus musculus [11]): Active; inhibition (Mus musculus [12]): Active
62.2,35.2,CC(C)(C)c1ccc(COc2cccc(/C=N/NC(=O)c3cc(O)c(O)c(O)c3)c2)cc1,–
26.6,18.4,COc1ccccc1COc1ccc(/C=N/NC(=O)c2cc(O)c(O)c(O)c2)cc1,–
> 100,> 100,O=C(N/N=C/c1ccc(OCc2ccccc2C(F)(F)F)cc1)c1ccc(O)cc1,–
26.3,40.2,O=C(N/N=C/c1cccc(OCc2ccccc2)c1)c1cc(O)c(O)c(O)c1,–
61.2,> 100,O=C(N/N=C/c1cccc(OCc2ccc(Cl)cc2)c1)c1cc(O)c(O)c(O)c1,–
> 100,> 100,O=C(N/N=C/c1ccc(OCc2ccccc2C(F)(F)F)cc1)c1cc(O)cc(O)c1,–
> 100,> 100,COc1cccc(COc2ccc(/C=N/NC(=O)c3cc(O)cc(O)c3)cc2)c1,–
28.5,22,O=C(N/N=C/c1ccc(OCc2ccccc2)cc1)c1cc(O)c(O)c(O)c1,–
68.6,45.4,N#Cc1ccccc1COc1cccc(/C=N/NC(=O)c2cc(O)c(O)c(O)c2)c1,–
44.5,> 100,N#Cc1ccccc1COc1ccc(/C=N/NC(=O)c2cc(O)c(O)c(O)c2)cc1,–
11.4,16.5,O=C(N/N=C/c1ccc(OCc2ccccc2C(F)(F)F)cc1)c1ccc(O)c(O)c1,–
> 100,> 100,O=C(N/N=C/c1cccc(OCc2cccc(F)c2)c1)c1cc(O)c(O)c(O)c1,–
> 100,> 100,COc1cccc(COc2cccc(/C=N/NC(=O)c3cc(O)cc(O)c3)c2)c1,–
67.4,> 100,O=C(N/N=C/c1cccc(OCc2cccc(Cl)c2)c1)c1cc(O)c(O)c(O)c1,–
30.2,20.6,O=C(N/N=C/c1ccc(OCc2ccc3ccccc3c2)cc1)c1cc(O)c(O)c(O)c1,–
> 100,> 100,O=C(N/N=C/c1cccc(OCc2ccc(F)cc2)c1)c1cc(O)c(O)c(O)c1,–
35.1,69.4,N#Cc1ccc(COc2cccc(/C=N/NC(=O)c3cc(O)c(O)c(O)c3)c2)cc1,–
